Converted amounts (≈) assume the structure as drawn. The source made the active and inactive calls. The rule behind the calls is not given here.
Experiments:
[1] = test system: Staphylococcus aureus; test: Antimicrobial activity against methicillin-resistant Staphylococcus aureus NRS 70 by microbroth dilution method; assay type: functional
[2] = test system: Enterococcus faecalis; test: Antimicrobial activity against Enterococcus faecalis ATCC 33186 by microbroth dilution method; assay type: functional
[3] = test system: Escherichia coli; test: Antimicrobial activity against Escherichia coli K-12 by microbroth dilution method; assay type: functional
[4] = test system: Klebsiella pneumoniae; test: Antimicrobial activity against Klebsiella pneumoniae ATCC 33495 at >200 ug/ml by microbroth dilution method; assay type: functional
[5] = Selectivity index, ratio of CC50 for african green monkey Vero cells to IC50 for methicillin-resistant Staphylococcus aureus NRS 70; assay type: functional
Method in brief: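 Vero kidney epithelial cells were grown in DMEM/10% FBS, trypsinized, seeded at about 10% confluence and left overnight to adhere. They were then exposed to 2-fold serial compound dilutions in DMEM/FBS, and viability was read by MTT after overnight solubilization. SI = cytotoxic IC50 divided by MIC against MRSA.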

[6] = test system: Escherichia coli; test: Antimicrobial activity against tolC-deficient Escherichia coli by microbroth dilution method; assay type: functional
[7] = test system: Pseudomonas aeruginosa; test: Antimicrobial activity against Pseudomonas aeruginosa PAO1 at >200 ug/ml by microbroth dilution method; assay type: functional
[8] = Solubility of the compound in DMEM/FBS medium; assay type: physicochemical
Method in brief: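 Solubility limit estimated from 2-fold serial dilutions in DMEM with 5% FBS kept overnight at 37 °C; highest concentration with no visible precipitate taken.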

[9] = test system: Staphylococcus aureus; test: Antimicrobial activity against methicillin-sensitive Staphylococcus aureus ATCC 29213 by microbroth dilution method; assay type: functional
[10] = test system: Mycobacterium tuberculosis; test: Antimicrobial activity against Mycobacterium tuberculosis H37Rv by microbroth dilution method; assay type: functional
[11] = test system: Vero; test: Cytotoxicity against african green monkey Vero cells assessed as reduction in cell viability by MTT assay; assay type: cell-based; conditions: Chlorocebus sabaeus
Method in brief: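 Vero kidney epithelial cells (ATCC CCL-81) in DMEM/10% FBS, trypsinized, seeded near 10% confluence, left overnight to adhere; medium swapped for DMEM/FBS with 2-fold serial compound dilutions.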

[12] = target: DNA gyrase (Escherichia coli, UniProt P0AES4+P0AES6); test: Inhibition of Escherichia coli DNA gyrase assessed as supercoiled plasmid DNA formation after 30 mins by electrophoretic analysis; assay type: protein-complex assay
[13] = Inhibition of purified recombinant Escherichia coli topoisomerase 1 assessed as relaxation of supercoiled plasmid DNA after 30 mins by electrophoretic analysis
[14] = Inhibition of Escherichia coli topoisomerase 4 assessed as inhibition of decatenation of catenated kinetoplast DNA after 30 mins by electrophoretic analysis
[15] = test system: Staphylococcus aureus; test: Disruption of membrane potential in Staphylococcus aureus Newman assessed as […] using DiOC2(3) probe by fluorescence assay; assay type: functional
Method in brief: (§1)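 S. aureus Newman grown to OD600nm ≈ 0.3 in Mueller–Hinton II, stained with DiOC2(3) and run on flow cytometry; red/green fluorescence ratio gives membrane potential. CCCP positive control, vancomycin negative control.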

[16] = test system: Staphylococcus aureus; test: Disruption of membrane potential in Staphylococcus aureus Newman assessed as […] at 4 times MIC using DiOC2(3) probe by fluorescence assay; assay type: functional; method in brief: as §1
[17] = test system: Staphylococcus aureus; test: Bacteriostatic activity against Staphylococcus aureus Newman assessed as log reduction in bacterial cell count at 4 times MIC up to 24 hrs by time-kill assay relative to control; assay type: functional
[18] = test system: Staphylococcus aureus; test: Antimicrobial activity against Staphylococcus aureus Newman; assay type: functional
[19] = test system: Staphylococcus aureus; test: Bactericidal activity against Staphylococcus aureus Newman assessed as log reduction in bacterial cell count at 4 times MIC at 6 hrs by time-kill assay relative to control; assay type: functional

For `CC(C)=CCCC(C)CC1CC(=O)c2ccc(O)cc2O1` (stereo unspecified), the MIC [1] was 3.13 µg/mL (≈ 10.9 µM), the MIC [2] was 12.5 µg/mL (≈ 43.3 µM) and the MIC [3] was greater than 200 µg/mL. The MIC [4] was greater than 200 µg/mL, the “Selectivity Index” value [5] was 9.2 and the MIC [6] was 1.56 µg/mL (≈ 5.41 µM). The MIC [7] was greater than 200 µg/mL, the solubility [8] was greater than 200 µg/mL and the MIC [9] was 6.25 µg/mL (≈ 21.7 µM). For the same compound, the MIC [10] was 200 µg/mL (≈ 694 µM) and the IC50 [11] was 28.8 µg/mL (≈ 99.9 µM).
Work on `CCCCCCOc1ccccc1/C=C/C(=O)c1ccc(O)cc1O` yielded an MIC [1] of 0.78 µg/mL (≈ 2.29 µM), an MIC [2] of 1.56 µg/mL (≈ 4.58 µM) and an IC50 [12] greater than 1000 µM. The MIC [3] was greater than 200 µg/mL, the IC50 [13] was greater than 500 µM and the MIC [4] was greater than 200 µg/mL. The “Selectivity Index” value [5] was 9.2, the IC50 [14] was 60 µM and the MIC [6] was greater than 200 µg/mL. The MIC [7] was greater than 200 µg/mL, the solubility [8] was greater than 200 µg/mL and the MIC [9] was 3.13 µg/mL (≈ 9.19 µM). For the same compound, the MIC [10] was greater than 200 µg/mL and the IC50 [11] was 7.2 µg/mL (≈ 21.2 µM).
`CCCCCCOc1ccccc1C1CC(=O)c2ccc(O)cc2O1` (stereo unspecified) gave an MIC [1] of 1.56 µg/mL (≈ 4.58 µM), an MIC [2] of 50 µg/mL (≈ 147 µM) and an IC50 [12] greater than 1000 µM. The MIC [3] was greater than 200 µg/mL, the IC50 [13] was greater than 500 µM and the MIC [4] was greater than 200 µg/mL. For the same compound, the “Selectivity Index” value [5] was 15.7, the IC50 [14] was greater than 1000 µM and the MIC [6] was 1.56 µg/mL (≈ 4.58 µM). For the same compound, the MIC [7] was greater than 200 µg/mL, the solubility [8] was greater than 200 µg/mL and the MIC [9] was 1.56 µg/mL (≈ 4.58 µM). For the same compound, the MIC [10] was greater than 200 µg/mL and the IC50 [11] was 24.5 µg/mL (≈ 72 µM).
For `CCn1cc(C(=O)O)c(=O)c2ccc(C)nc21` [NALIDIXIC ACID], the IC50 [14] was 806 µM.
With `CC(C)=CCCC(C)CC1CC(=O)c2c(O)cc(O)cc2O1` (stereo unspecified) the MIC [1] was 3.13 µg/mL (≈ 10.3 µM), the Activity [15] was “Dose-dependent effect” and the MIC [2] was 6.25 µg/mL (≈ 20.5 µM). For the same compound, the Activity [16] was “Active”, the MIC [3] was greater than 200 µg/mL and the MIC [4] was greater than 200 µg/mL. For the same compound, the “Selectivity Index” value [5] was 8.6, the MIC [6] was 1.56 µg/mL (≈ 5.13 µM) and the MIC [7] was greater than 200 µg/mL. It also gave a solubility [8] greater than 200 µg/mL, an MIC [10] of 200 µg/mL (≈ 657 µM) and an IC50 [11] of 27 µg/mL (≈ 88.7 µM).
In the case of `CCCCCCCC1C/C(=N\O)c2c(O)cc(O)cc2O1` (stereo unspecified), the MIC [2] is reported as 6.25 µg/mL (≈ 21.3 µM), the MIC [3] is reported as greater than 200 µg/mL and the MIC [4] is reported as greater than 200 µg/mL. The “Selectivity Index” value [5] was 3.1, the MIC [7] was greater than 200 µg/mL and the solubility [8] was greater than 200 µg/mL. For the same compound, the MIC [10] was 100 µg/mL (≈ 341 µM) and the IC50 [11] was 9.6 µg/mL (≈ 32.7 µM).
For `CC[C@H](C)C(=O)c1c(O)cc(O)cc1OC/C=C(\C)CCC=C(C)C` [OLYMPICIN A], the MIC [1] was 1.56 µg/mL (≈ 4.5 µM), the Activity [15] was “Dose-dependent effect” and the Activity [16] was “Active”. The MIC [3] was greater than 200 µg/mL, the IC50 [13] was greater than 500 µM and the MIC [4] was greater than 200 µg/mL. It also gave an IC50 [14] of 30 µM and an MIC [7] greater than 200 µg/mL.
With `O=C(/C=C/c1ccc(N2CCCCC2)cc1)c1ccc(O)cc1O` the MIC [1] was 3.13 µg/mL (≈ 9.68 µM), the Activity [15] was “Dose-dependent effect” and the MIC [2] was 25 µg/mL (≈ 77.3 µM). The IC50 [12] was greater than 1000 µM, the Activity [16] was “Active” and the MIC [3] was greater than 200 µg/mL. The LCK [17] was “<=3”, the IC50 [13] was greater than 500 µM and the MIC [4] was greater than 200 µg/mL. The “Selectivity Index” value [5] was 5.3, the IC50 [14] was 500 µM and the MIC [6] was 12.5 µg/mL (≈ 38.7 µM). The MIC [7] was greater than 200 µg/mL, the solubility [8] was 100 µg/mL (≈ 309 µM) and the MIC [9] was 3.13 µg/mL (≈ 9.68 µM). The MIC [10] was 100 µg/mL (≈ 309 µM) and the IC50 [11] was 16.7 µg/mL (≈ 51.6 µM).
For `CCCCCCCCOc1ccccc1C1CC(=O)c2ccc(O)cc2O1` (stereo unspecified), the MIC [1] was 3.13 µg/mL (≈ 8.49 µM), the MIC [2] was 1.56 µg/mL (≈ 4.23 µM) and the IC50 [12] was greater than 1000 µM. For the same compound, the MIC [3] was greater than 200 µg/mL, the IC50 [13] was greater than 500 µM and the MIC [4] was greater than 200 µg/mL. The “Selectivity Index” value [5] was 5.4, the IC50 [14] was greater than 1000 µM and the MIC [6] was greater than 200 µg/mL. It also gave an MIC [7] greater than 200 µg/mL, a solubility [8] greater than 200 µg/mL and an MIC [9] of 12.5 µg/mL (≈ 33.9 µM). It also gave an MIC [10] greater than 200 µg/mL and an IC50 [11] of 17 µg/mL (≈ 46.1 µM).
In the case of `CCCCCc1cc(OC(=O)c2c(O)cc(O)cc2CCCCC)cc(O)c1C(=O)O`, the IC50 [13] is reported as 14 µM.
For `N#CC(C#N)=NNc1cccc(Cl)c1` [CARBONYL CYANIDE M-CHLOROPHENYLHYDRAZONE], the MIC [18] was 6.25 µg/mL (≈ 30.5 µM).
`C=CCOc1ccccc1/C=C/C(=O)c1ccc(O)cc1O` showed an MIC [1] of 0.39 µg/mL (≈ 1.32 µM), an MIC [2] of 12.5 µg/mL (≈ 42.2 µM) and an MIC [3] greater than 200 µg/mL. The IC50 [13] was greater than 500 µM, the MIC [4] was greater than 200 µg/mL and the “Selectivity Index” value [5] was 54.4. It also gave an IC50 [14] of 250 µM, an MIC [6] of 3.13 µg/mL (≈ 10.6 µM) and an LCK [19] of 6. For the same compound, the MIC [7] was greater than 200 µg/mL, the solubility [8] was greater than 200 µg/mL and the MIC [9] was 6.25 µg/mL (≈ 21.1 µM). It also gave an MIC [10] of 200 µg/mL (≈ 675 µM) and an IC50 [11] of 21.2 µg/mL (≈ 71.5 µM).
Work on `CSc1ccc2c(c1)N(CCC1CCCCN1C)c1ccccc1S2` (stereo unspecified) [THIORIDAZINE] yielded an IC50 [11] of 5.3 µg/mL (≈ 14.3 µM).
